Among the data in ChEMBL document CHEMBL3758146, “Synthesis and biological evaluation of quinazolin-4(3H)-one derivatives bearing dithiocarbamate side chain at C2-position as potential antitumor agents” (Eur J Med Chem, 2016) are IC50 values, retold here.

Molecules are shown by their SMILES. pIC50: −log10 of the molar value. Where only a bound is given, the exact number is not on record here.

Common to all, as to assay type: functional, cell-based
One test concerns HeLa. Kind of test: Antiproliferative activity against human HeLa cells after 72 hrs by MTS assay. The gist of the method:
(§1)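 MTS (CellTiter 96 AQueous One) read-out after 72 h exposure; compounds first screened at 50 µM, with ≥50% inhibition versus vehicle-treated cells counted as active. Actives were then tested at various concentrations to give IC50 (concentration causing 50% proliferation inhibition). Triplicate wells, three independent experiments, mean ± SD. 5-FU as positive control.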

For another test, the system named is A549. Nature of the test: Antiproliferative activity against human A549 cells after 72 hrs by MTS assay. Particulars: A549, 72 h. The gist of the method:
as §1

The nature of test [1]: Antiproliferative activity against human HCT116 cells after 72 hrs by MTS assay. As to conditions: HCT-116, 72 h. The gist of the method:
as §1

Another test deals with MCF7. Kind of test: Antiproliferative activity against human MCF7 cells after 72 hrs by MTS assay. As to conditions: MCF7, 72 h. The gist of the method:
as §1
A general note: Tetrazolium dyes change colour on reduction, which living cells bring about.

The next test deals with HT-29. Kind of test: Antiproliferative activity against human HT-29 cells after 72 hrs by MTS assay. As to conditions: HT-29, 72 h. The gist of the method: as §1

The pIC50 is −log10 of the IC50, conventionally taken in molar units. Read a low pIC50 as a high IC50. Regarding `O=c1[nH]c(CSC(=S)NCc2ccc(Cl)cc2Cl)nc2ccccc12`, the pIC50 in the test with HeLa is 4.54; with A549, 4.89; in test [1], 4.53; with MCF7, below 4.30; with HT-29, 4.94.
Consider `O=c1[nH]c(CSC(=S)NCc2ccccc2F)nc2ccccc12`, for which the pIC50 with HeLa was 4.88; in the test with A549, 4.67; in test [1] it was 4.69; with MCF7, 4.69; with HT-29 it was 4.78.
For the molecule `O=c1[nH]c(CSC(=S)NCc2ccc(Cl)cc2)nc2ccccc12`, the pIC50 (in the test with HeLa; in the test with A549; in test [1]; with MCF7; in the test with HT-29) was below 4.30 in each case.
Consider `O=c1[nH]c(CSC(=S)NCc2ccc3c(c2)OCO3)nc2ccccc12`, for which the pIC50 is 4.69 in the test on HeLa; 4.35 in the test on A549; 4.47 in test [1]; 4.66 in the test on MCF7; 4.72 with HT-29.
On the same counts, the results for `Cc1ccc(CNC(=S)SCc2nc3ccccc3c(=O)[nH]2)cc1` are 4.68, 4.49, 4.64, 4.67 and 4.79.
As to `O=c1[nH]c(CSC(=S)NCc2ccccn2)nc2ccccc12`, the pIC50 (in the test with HeLa; with A549; in test [1]; in the test with MCF7; with HT-29) was below 4.30 each time.
In the case of `O=c1[nH]c(CSC(=S)NCc2ccc(F)cc2F)nc2ccccc12`, the pIC50 with HeLa is 4.70; with A549, 4.51; in test [1], 4.65; in the test on MCF7 it was 4.69; in the test on HT-29, 4.81.
For `COc1ccc(CNC(=S)SCc2nc3ccccc3c(=O)[nH]2)c(OC)c1` the same measures were 4.80, 4.98, 4.59, 4.87 and 5.00.
On the same counts, the results for `COc1cc(CNC(=S)SCc2nc3ccccc3c(=O)[nH]2)cc(OC)c1OC` are 4.64, 4.98, 4.76, 5.05 and 5.15.
Consider `O=c1[nH]c(CSC(=S)NCc2ccc(Br)cc2)nc2ccccc12`, for which the pIC50 is 4.64 in the test with HeLa; 4.74 in the test on A549; 4.34 in test [1]; 4.41 in the test with MCF7; 4.49 in the test on HT-29.
On to `O=c1[nH]c(CSC(=S)NCc2cccnc2)nc2ccccc12`, for which the pIC50 was 4.96 in the test on HeLa; 4.83 in the test on A549; 4.95 in test [1]; 4.69 in the test on MCF7; 4.85 with HT-29.
On the same counts, the results for `O=c1[nH]c(CSC(=S)NCc2ccc(F)cc2)nc2ccccc12` are 4.67, 4.97, 4.70, 4.76 and 4.73.
On the same counts, the results for `O=c1[nH]c(CSC(=S)NCc2ccco2)nc2ccccc12` are 4.51, 4.37, 4.61, below 4.30 and 4.47.
On the same counts, the results for `O=c1[nH]c(CSC(=S)NCc2ccccc2)nc2ccccc12` are 4.97, 4.62, 4.74, 4.50 and 4.84.
`O=c1[nH]c(CSC(=S)NCc2ccc([N+](=O)[O-])cc2)nc2ccccc12`: the pIC50 was 4.55 in the test on HeLa; 4.94 in the test on A549; 4.79 in test [1]; 4.71 with MCF7; 4.76 with HT-29.
Consider `O=c1[nH]c(CSC(=S)NCc2cccs2)nc2ccccc12`, for which the pIC50 in the test with HeLa was 4.58; in the test on A549, 4.59; in test [1], 4.79; in the test with MCF7 it was 4.62; in the test on HT-29, 4.79.
